Test results published in ChEMBL document CHEMBL4138186, “Synthesis and bio-evaluation of indole-chalcone based benzopyrans as promising antiligase and antiproliferative agents” (Eur J Med Chem, 2018).
Activity calls are given as the source filed them. The rule behind the calls is not given here.

Tests used:
[1] = target: DNA ligase 1 (Homo sapiens) (UniProt P18858); assay: Inhibition of human Lig1 at 10 uM using double strand nicked DNA as substrate after 30 mins in presence of ATP by acrylamide-based fluorescence-assay
In short: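 Cy3-labelled nicked duplex (52-mer annealed to 25- and 27-mers; 1 pmol) with purified hLigI (0.2 pmol) in 50 mM Tris-Cl pH 7.5, 10 mM MgCl2, 0.25 mg/mL BSA, 100 mM NaCl, 500 µM ATP. Compound at 10 μM; 30 min at 37 °C. Stopped with formamide/EDTA; ligated and unligated strands separated on 7 M urea/12% denaturing gel. Triplicate.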

HepG2 = assay: Antiproliferative activity against human HepG2 cells at 10 uM after 48 hrs by MTT assay; assay type: functional, cell-based
In short: (§1)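 Cells seeded and allowed to adhere overnight, then given compound from 10 mM DMSO stock; DMSO alone as vehicle control. Grown 48 h, MTT (5 mg/ml) added for 3 h, formazan dissolved in DMSO, absorbance read at 590 nm. % inhibition = (A control − A treated)/A control × 100; three independent biological replicates. Single-point screen at 10 μM; IC50 from three independent experiments.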

DLD-1 = assay: Antiproliferative activity against human DLD1 cells at 10 uM after 48 hrs by MTT assay; assay type: functional, cell-based; in short: as §1
4T1 (Mus musculus) = assay: Antiproliferative activity against mouse 4T1 cells at 10 uM after 48 hrs by MTT assay
HeLa = assay: Antiproliferative activity against human HeLa cells at 10 uM after 48 hrs by MTT assay; assay type: functional, cell-based; in short: as §1
MDA-MB-231 = assay: Antiproliferative activity against human MDA-MB-231 cells at 10 uM after 48 hrs by MTT assay; assay type: functional, cell-based; in short: as §1
DNA = assay: Binding affinity to Escherichia coli pUC18 DNA assessed as protection against DNase1-mediated cleavage at 500 uM preincubated for 30 mins followed by DNase1 addition measured after 5 mins by 1% agarose gel based UV-transilluminator analysis; assay type: nucleic-acid assay
In short: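 Linearized pUC18 plasmid DNA (100 ng) incubated with compound (250, 500, 700 μM) or controls (doxorubicin 100 μM; DAPI, methyl green, ampicillin 500 μM) for 30 min at 37 °C in ligation-like buffer. DNase I 0.0025 U added for 5 min at 37 °C, stopped with urea/EDTA buffer, resolved on 1% agarose and imaged under UV.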

Chain of DNA ligase 1 (Homo sapiens) (P18858 whole entry): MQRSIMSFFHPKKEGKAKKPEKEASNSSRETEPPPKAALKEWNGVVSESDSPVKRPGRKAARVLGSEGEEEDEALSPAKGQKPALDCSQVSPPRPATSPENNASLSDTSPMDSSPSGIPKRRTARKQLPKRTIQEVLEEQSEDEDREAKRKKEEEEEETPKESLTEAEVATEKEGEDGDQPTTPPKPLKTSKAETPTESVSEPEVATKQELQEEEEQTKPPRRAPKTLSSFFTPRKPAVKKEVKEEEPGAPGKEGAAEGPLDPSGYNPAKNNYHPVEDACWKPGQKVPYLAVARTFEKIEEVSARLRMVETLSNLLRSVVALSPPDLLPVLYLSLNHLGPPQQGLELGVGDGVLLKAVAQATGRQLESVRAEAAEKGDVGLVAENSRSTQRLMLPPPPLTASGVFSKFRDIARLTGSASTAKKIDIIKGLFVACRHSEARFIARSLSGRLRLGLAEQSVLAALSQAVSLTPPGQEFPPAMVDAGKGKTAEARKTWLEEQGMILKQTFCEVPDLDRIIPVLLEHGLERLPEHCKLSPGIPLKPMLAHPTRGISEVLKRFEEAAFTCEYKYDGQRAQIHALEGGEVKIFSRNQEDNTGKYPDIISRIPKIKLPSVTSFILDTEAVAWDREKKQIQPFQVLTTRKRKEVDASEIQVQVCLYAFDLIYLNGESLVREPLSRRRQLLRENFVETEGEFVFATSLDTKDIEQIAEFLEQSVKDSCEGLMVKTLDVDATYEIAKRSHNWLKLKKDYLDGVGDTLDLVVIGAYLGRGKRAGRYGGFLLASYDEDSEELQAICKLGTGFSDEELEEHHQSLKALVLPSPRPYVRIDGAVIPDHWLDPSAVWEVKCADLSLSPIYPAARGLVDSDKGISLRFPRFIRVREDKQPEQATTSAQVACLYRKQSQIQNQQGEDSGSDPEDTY

Structure (SMILES)	inhibition [1] [%]	Activity (DNA)	Activity (HepG2)	Activity (DLD-1)	Activity (4T1 (Mus musculus))	Activity (HeLa)	Activity (MDA-MB-231)
Cc1cc(/C=C/C(=O)c2cccs2)cc2c1OC(N)=C(C#N)C2c1c(C)[nH]c2ccccc12 (configuration not stated)	> 45	–	Active	Active	Active	Active	Active
COc1ccc2[nH]c(C)c(C3C(C#N)=C(N)Oc4c(C(C)C)cc(/C=C/C(=O)c5cccs5)cc43)c2c1 (configuration not stated)	< 20	–	Active	Active	Active	Active	Active
COc1ccc2[nH]c(C)c(C3C(C#N)=C(N)Oc4c3cc(/C=C/C(=O)c3cccs3)cc4C(C)(C)C)c2c1 (configuration not stated)	< 20	–	Active	Active	Active	Active	Active
CCC(C)c1cc(/C=C/C(=O)c2cc(OC)c(OC)c(OC)c2)cc2c1OC(N)=C(C#N)C2c1c(C)[nH]c2ccccc12 (configuration not stated)	< 20	–	–	–	–	–	–

Second part, led by results:

inhibition [1] [%]	Activity (DNA)	Structure (SMILES)	Activity (HepG2)	Activity (DLD-1)	Activity (4T1 (Mus musculus))	Activity (HeLa)	Activity (MDA-MB-231)
> 50	–	COc1ccc(C(=O)/C=C/c2cc3c(c(C(C)(C)C)c2)OC(N)=C(C#N)C3c2c(C)[nH]c3ccc(Cl)cc23)cc1 (configuration not stated)	–	–	–	–	–
–	inactive	CC1(C)S[C@@H]2[C@H](NC(=O)[C@H](N)c3ccccc3)C(=O)N2[C@H]1C(=O)O	–	–	–	–	–
< 20	–	COc1ccc(C(=O)/C=C/c2cc3c(c(C(C)(C)C)c2)OC(N)=C(C#N)C3c2c(C)[nH]c3ccccc23)cc1 (configuration not stated)	–	–	–	–	–
